In ChEMBL document CHEMBL1136272, “Development of a presynaptic 5-HT1A antagonist” (Bioorg Med Chem Lett, 2003):

Columns and labels:
[1] = target: T1, 5-hydroxytryptamine receptor 1A (Rattus norvegicus, UniProt P19327); experiment: Inhibition of the 5-hydroxytryptamine 1A receptor in rat dorsal raphe
T1 sequence (P19327 whole entry): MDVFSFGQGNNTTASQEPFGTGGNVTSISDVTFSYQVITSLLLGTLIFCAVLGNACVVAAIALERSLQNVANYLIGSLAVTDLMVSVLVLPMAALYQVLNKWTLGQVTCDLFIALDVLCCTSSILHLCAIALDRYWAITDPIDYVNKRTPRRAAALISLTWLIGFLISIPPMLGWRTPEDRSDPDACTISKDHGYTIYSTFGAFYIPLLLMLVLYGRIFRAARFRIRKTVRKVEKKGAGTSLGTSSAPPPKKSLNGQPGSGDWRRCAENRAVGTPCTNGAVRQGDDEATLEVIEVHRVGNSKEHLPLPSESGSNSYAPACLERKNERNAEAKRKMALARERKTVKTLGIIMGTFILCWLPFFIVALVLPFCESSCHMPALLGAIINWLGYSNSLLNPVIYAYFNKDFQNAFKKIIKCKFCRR

[2] = target: 5-hydroxytryptamine receptor 1B (Rattus norvegicus, UniProt P28564); experiment: Inhibitory concentration required against 5-hydroxytryptamine 1B receptor in rat striatum using [3H]5-HT; type: tissue-based
5-hydroxytryptamine receptor 1B, sequence (P28564 whole entry): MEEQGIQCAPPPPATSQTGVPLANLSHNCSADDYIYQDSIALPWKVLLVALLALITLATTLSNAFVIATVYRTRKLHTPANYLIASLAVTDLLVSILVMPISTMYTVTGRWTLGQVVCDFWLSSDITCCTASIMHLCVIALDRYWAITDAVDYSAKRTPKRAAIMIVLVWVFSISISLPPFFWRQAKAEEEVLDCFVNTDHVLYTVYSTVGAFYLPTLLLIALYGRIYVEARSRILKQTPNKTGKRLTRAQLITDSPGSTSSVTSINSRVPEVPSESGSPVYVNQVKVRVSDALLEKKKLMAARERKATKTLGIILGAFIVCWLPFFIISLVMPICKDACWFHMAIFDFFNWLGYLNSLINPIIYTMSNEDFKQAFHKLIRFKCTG

[3] = target: Serotonin 2 (5-HT2) receptor (Rattus norvegicus, UniProt P30994+P08909+P14842); experiment: Inhibitory concentration required against 5-hydroxytryptamine 2 receptor in rat cortex using [3H]spiperone
[4] = target: T2, Adrenergic receptor alpha-2 (Rattus norvegicus, UniProt P22086+P19328+P22909); experiment: Inhibitory concentration required against Alpha-2 adrenergic receptor in rat cortex [3H]clonidine
T2 sequence (P22086 whole entry): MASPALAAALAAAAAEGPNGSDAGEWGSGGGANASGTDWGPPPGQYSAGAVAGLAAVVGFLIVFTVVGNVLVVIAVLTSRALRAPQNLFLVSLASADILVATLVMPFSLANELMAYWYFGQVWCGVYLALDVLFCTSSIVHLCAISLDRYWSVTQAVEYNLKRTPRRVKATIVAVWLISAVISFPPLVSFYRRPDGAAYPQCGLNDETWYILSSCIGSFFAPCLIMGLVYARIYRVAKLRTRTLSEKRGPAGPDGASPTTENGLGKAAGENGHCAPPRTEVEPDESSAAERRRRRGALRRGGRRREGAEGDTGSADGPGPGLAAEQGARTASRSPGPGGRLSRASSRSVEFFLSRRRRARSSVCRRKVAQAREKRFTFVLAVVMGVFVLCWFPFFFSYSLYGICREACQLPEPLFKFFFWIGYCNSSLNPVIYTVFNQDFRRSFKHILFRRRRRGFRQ
T2 sequence (P19328 whole entry): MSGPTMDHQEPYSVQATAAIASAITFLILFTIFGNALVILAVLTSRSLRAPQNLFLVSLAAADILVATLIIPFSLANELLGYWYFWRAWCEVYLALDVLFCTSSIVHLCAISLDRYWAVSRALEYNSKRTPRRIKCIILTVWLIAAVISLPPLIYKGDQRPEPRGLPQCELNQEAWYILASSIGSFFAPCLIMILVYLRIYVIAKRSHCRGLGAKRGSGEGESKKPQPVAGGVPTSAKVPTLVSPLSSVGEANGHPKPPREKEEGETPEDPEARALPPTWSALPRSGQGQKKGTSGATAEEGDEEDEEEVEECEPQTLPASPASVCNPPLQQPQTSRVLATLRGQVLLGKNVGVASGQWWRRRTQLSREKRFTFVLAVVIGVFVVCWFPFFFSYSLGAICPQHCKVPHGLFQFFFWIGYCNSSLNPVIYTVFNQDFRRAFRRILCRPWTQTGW
T2 sequence (P22909 whole entry): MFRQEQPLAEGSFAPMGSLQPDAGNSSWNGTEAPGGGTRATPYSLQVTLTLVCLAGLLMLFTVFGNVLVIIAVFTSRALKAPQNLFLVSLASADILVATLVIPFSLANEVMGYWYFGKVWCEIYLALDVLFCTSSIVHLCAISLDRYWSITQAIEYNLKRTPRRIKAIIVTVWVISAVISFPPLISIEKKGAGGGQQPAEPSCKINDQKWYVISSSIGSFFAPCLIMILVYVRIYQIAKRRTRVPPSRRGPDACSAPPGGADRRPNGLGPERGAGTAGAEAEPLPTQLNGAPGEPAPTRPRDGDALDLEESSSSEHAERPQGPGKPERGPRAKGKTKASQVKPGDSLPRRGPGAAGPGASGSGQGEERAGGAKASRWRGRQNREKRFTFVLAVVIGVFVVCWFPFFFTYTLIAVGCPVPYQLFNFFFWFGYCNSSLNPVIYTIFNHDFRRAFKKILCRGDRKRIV

[5] = target: T3, Adrenergic receptor alpha-1 (Rattus norvegicus, UniProt P15823+P23944+P43140); experiment: Inhibitory concentration required against alpha-1 adrenergic receptor in rat cortex using [3H]-WB- 4101
T3 sequence (P15823 whole entry): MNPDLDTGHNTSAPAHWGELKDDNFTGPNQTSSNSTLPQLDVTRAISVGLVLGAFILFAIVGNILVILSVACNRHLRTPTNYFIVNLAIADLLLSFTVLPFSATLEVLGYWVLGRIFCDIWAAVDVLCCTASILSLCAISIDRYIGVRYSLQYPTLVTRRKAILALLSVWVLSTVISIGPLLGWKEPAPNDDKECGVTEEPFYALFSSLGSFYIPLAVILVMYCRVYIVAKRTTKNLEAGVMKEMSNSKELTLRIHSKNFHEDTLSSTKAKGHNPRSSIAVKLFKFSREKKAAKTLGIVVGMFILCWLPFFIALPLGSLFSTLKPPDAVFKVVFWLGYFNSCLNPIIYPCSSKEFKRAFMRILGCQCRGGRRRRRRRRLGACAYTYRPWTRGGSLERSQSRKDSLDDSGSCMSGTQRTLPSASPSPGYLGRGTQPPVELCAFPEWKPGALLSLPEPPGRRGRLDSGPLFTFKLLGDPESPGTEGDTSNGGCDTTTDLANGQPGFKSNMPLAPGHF
T3 sequence (P23944 whole entry): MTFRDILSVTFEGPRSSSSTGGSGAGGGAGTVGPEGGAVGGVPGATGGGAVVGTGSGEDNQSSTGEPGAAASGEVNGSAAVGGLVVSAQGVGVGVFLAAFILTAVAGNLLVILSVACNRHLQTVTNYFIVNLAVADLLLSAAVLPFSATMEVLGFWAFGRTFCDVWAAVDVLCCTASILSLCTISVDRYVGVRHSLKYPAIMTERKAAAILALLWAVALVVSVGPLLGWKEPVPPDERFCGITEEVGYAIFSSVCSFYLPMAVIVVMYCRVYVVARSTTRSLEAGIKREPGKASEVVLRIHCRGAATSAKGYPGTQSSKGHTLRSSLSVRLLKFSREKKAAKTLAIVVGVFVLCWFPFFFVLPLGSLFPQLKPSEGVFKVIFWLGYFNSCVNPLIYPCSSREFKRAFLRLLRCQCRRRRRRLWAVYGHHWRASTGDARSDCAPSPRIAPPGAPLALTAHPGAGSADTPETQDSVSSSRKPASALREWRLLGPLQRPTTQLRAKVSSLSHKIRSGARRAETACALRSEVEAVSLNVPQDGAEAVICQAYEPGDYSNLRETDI
T3 sequence (P43140 whole entry): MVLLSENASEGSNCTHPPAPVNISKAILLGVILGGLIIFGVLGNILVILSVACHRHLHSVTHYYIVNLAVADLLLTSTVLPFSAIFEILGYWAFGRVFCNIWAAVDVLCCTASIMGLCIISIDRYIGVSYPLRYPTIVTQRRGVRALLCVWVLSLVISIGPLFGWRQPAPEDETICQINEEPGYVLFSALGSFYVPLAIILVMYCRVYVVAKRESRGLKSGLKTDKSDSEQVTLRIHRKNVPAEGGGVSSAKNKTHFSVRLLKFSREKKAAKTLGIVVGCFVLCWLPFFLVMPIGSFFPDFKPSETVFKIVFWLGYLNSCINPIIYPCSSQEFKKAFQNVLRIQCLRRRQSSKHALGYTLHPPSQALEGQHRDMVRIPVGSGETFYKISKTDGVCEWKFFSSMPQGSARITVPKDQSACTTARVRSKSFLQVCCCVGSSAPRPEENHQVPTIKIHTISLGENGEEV

[6] = target: D(2) dopamine receptor (Rattus norvegicus, UniProt P61169); experiment: Inhibitory concentration required against Dopamine receptor D2 in rat striatum; type: tissue-based
D(2) dopamine receptor, sequence (P61169 whole entry): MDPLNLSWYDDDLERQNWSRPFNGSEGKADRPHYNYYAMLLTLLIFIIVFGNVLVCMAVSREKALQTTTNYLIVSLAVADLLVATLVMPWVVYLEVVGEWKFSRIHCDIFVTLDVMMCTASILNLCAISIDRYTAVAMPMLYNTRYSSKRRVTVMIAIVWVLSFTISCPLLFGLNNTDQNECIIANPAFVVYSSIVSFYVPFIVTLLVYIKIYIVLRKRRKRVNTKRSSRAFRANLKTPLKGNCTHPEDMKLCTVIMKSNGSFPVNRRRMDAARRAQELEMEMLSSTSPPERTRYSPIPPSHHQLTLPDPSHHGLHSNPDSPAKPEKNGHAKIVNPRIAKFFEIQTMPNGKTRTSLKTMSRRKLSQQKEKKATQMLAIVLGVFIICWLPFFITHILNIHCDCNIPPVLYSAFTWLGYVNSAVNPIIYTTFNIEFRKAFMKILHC

[7] = tested on: Rattus norvegicus; experiment: In vivo motor activity determined in rat at 0.1 mg/kg of ip administration; type: functional; conditions: route intraperitoneal
Procedure, shortened: (§1)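 Rat social interaction paradigm with total motor activity counts recorded in the same session. All compounds were given ip, with a saline-treated control group. Combination arms gave a 0.1 mg/kg agent together with a second agent at 1 mg/kg, both ip. Social interaction time (s) and motor counts are reported as mean ± SEM, with significance tested against saline control.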

[8] = tested on: Rattus norvegicus; experiment: Social interaction time determined in vivo in rat at 0.1 mg/kg of ip administration; type: functional; conditions: route intraperitoneal; procedure, shortened: as §1
[9] = target: Sodium-dependent serotonin transporter (Rattus norvegicus, UniProt P31652); experiment: Inhibitory concentration required against 5-HT uptake in rat cortex
Sodium-dependent serotonin transporter, sequence (P31652 whole entry): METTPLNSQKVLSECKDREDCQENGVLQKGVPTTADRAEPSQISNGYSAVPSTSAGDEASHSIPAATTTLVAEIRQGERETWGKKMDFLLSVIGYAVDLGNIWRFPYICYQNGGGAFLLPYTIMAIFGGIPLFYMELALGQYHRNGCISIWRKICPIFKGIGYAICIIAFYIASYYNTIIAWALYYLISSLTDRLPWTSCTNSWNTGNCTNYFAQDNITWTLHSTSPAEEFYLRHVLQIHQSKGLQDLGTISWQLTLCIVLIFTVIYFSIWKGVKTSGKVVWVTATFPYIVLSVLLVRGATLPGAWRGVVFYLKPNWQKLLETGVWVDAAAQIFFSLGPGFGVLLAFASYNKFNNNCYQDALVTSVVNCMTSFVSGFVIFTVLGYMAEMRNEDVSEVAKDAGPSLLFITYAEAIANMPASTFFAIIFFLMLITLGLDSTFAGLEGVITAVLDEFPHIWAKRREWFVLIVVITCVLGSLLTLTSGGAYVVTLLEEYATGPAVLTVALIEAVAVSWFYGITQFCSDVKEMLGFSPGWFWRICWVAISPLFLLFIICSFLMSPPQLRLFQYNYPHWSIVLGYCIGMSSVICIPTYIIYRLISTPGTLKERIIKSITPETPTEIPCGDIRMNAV

[10] = tested on: Rattus norvegicus; experiment: In vivo motor activity determined in rat at 1.7 mg/kg of ip administration; type: functional; conditions: route intraperitoneal
Procedure, shortened: (§2)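 Rats dosed i.p. against a saline-treated control group. Social interaction time (s) and total motor activity (counts) were recorded in the same social-interaction session and reported as mean ± SEM, with significance tested against saline control.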

[11] = tested on: Rattus norvegicus; experiment: Social interaction time determined in vivo rat at 1.7 mg/kg of ip administration; type: functional; conditions: route intraperitoneal; procedure, shortened: as §2
[12] = tested on: Rattus norvegicus; experiment: In vivo motor activity determined in rat at 1.7 + 1 mg/kg of ip administration; type: functional; conditions: route intraperitoneal; procedure, shortened: as §2
[13] = tested on: Rattus norvegicus; experiment: Social interaction time determined in vivo in rat at 1.7 + 1 mg/kg of ip administration; type: functional; conditions: route intraperitoneal; procedure, shortened: as §2

## OC1(c2ccc3c(c2)OCO3)CCC(N2CCN(Cc3ccccc3)CC2)CC1 (stereo not drawn)
[1]
  IC50: 0.02 µM
[2]
  IC50: > 1 µM
[3]
  IC50: 11 µM
[4]
  IC50: 0.41 µM
[5]
  IC50: 0.7 µM
[6]
  IC50: 1.7 µM
[7]
  Motor activity: 4700 Counts
[8]
  Time: 104 s
[9]
  IC50: > 1 µM

## CN1C(=O)CN=C(c2ccccc2)c2cc(Cl)ccc21 [DIAZEPAM]
[10]
  Motor activity: 5100 Counts
[11]
  Time: 120 s

## CN1C(=O)CN=C(c2ccccc2)c2cc(Cl)ccc21.COc1cccc(CN2CCN(C3CCC(O)(c4ccc5c(c4)OCO5)CC3)CC2)c1 (stereo not drawn)
[12]
  Motor activity: 4900 Counts
[13]
  Time: 113 s
